Results taken from publication PMC3483883 (Bioorganic & medicinal chemistry letters, 2012).

How the values were obtained:
[1] = target: T1, hTopIB (Homo sapiens, UniProt P11387); test: Plasmid DNA relaxation assay, hTopIB; format: biochemical
T1 sequence (P11387 1-765): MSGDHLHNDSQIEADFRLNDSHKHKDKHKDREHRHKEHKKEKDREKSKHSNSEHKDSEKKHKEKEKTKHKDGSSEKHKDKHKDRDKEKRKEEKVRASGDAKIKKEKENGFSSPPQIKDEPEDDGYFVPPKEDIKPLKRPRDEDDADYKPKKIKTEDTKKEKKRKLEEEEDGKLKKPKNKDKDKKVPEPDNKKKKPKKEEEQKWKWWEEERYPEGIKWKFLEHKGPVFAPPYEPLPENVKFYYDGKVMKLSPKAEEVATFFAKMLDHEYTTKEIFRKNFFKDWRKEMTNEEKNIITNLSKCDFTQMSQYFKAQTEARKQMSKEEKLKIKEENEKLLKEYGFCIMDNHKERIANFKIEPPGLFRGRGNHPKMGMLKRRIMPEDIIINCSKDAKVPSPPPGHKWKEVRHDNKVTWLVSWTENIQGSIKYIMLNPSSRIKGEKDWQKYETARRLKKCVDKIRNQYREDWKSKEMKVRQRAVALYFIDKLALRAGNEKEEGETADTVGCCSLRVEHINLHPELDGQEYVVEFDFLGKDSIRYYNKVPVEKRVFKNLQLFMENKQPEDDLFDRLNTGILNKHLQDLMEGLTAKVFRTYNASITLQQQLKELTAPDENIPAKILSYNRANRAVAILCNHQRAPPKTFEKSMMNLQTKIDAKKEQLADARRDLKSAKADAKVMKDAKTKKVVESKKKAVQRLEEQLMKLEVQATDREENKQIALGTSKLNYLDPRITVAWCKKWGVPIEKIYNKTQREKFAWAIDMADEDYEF

[2] = system: Leishmania donovani (axenic amastigotes); test: Antiprotozoal activity against L. donovani axenic amastigotes; format: cell-based; conditions: read-out: Leishmania donovani IC50
[3] = system: L. infantum promastigotes; test: Activity against L. infantum promastigotes; format: cell-based; conditions: Leishmania infantum, read-out: IC50 against L. infantum promastigotes
[4] = target: T1, hTopIB; test: Supercoiled plasmid DNA TopIB-mediated cleavage assay, hTopIB; format: biochemical; conditions: 100 μM
[5] = system: Trypanosoma brucei rhodesiense (bloodstream forms); test: Antiprotozoal activity against T. brucei rhodesiense bloodstream forms; format: cell-based; conditions: read-out: Trypanosoma brucei rhodesiense IC50
[6] = system: Murine macrophages BALB/c; test: Toxicity against BALB/c murine macrophages; format: cell-based; conditions: Mus musculus, Macrophage, read-out: Murine macrophages BALB/c IC50
[7] = target: T2, LdTopIB (Leishmania donovani, UniProt A0A3Q8IHS4+Q8WQM6); test: Supercoiled plasmid DNA TopIB-mediated cleavage assay, LdTopIB; format: biochemical
[8] = system: Leishmania donovani, Trypanosoma brucei rhodesiense, Trypanosoma cruzi; test: Antiprotozoal activity against all the studied protozoa; format: cell-based; conditions: read-out: IC50 values against all the studied protozoa
Summary of the method: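 In vitro growth-inhibition IC50 against L. donovani, T. cruzi and T. b. rhodesiense. Values are averages of at least two independent assays, each run in duplicate. Reference drugs in the same set are melarsoprol, benznidazole, miltefosine and podophyllotoxin.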

[9] = target: T2, LdTopIB; test: Plasmid DNA relaxation assay, LdTopIB; format: biochemical
[10] = L6 cell cytotoxicity; format: cell-based; conditions: rat, L6 cells (rat skeletal myoblasts)
[11] = system: fluconazole resistant Candida albicans strains; conditions: series of strains; cited from earlier work
[12] = target: leukotriene B4 ω-oxidase; conditions: read-out: IC50 leukotriene B4 ω-oxidase; suicide inhibitor; cited from earlier work
[13] = system: L. infantum promastigotes; conditions: 400 μM, 24 h

Question: What does the source list for CCCCCCCCCCCCCC#CC(=O)O [2-HDA, 2-hexadecynoic acid]?
Answer: EC50 [1]: > 100 µM; inhibition of hTopIB at 100 μM [1]: neither 2-TDA nor 2-HDA was inhibitory; IC50 [2]: 17.8 µM; IC50 [3]: 14.9 µM; inhibition of hTopIB [4]: no inhibition; IC50 [5]: 83.6 µM; IC50 [6]: > 100 µM; inhibition of catalytic activity of LdTopIB ([7]; 100 μM): inhibits the catalytic activity; enzymatic activity of LdTopIB after pre-incubation ([7]; pre-incubated 15 min with 100 μM before DNA and CPT): fully inhibited; IC50 [8]: 17.8 to 83.6 µM; EC50 [9]: 28.7 ± 1.3 µM; IC50 [10]: 340 µM

Question: Which EC50 [9] does the source give for CCCCCCCCCCCCCCCC#CC(=O)O [2-ODA, 2-octadecynoic acid] here?
Answer: 5.3 ± 0.7 µM

Question: What does the source list for CCCCCCCCCCCC#CC(=O)O [2-TDA, 2-tetradecynoic acid]?
Answer: EC50 [1]: > 100 µM; inhibition of hTopIB at 100 μM [1]: neither 2-TDA nor 2-HDA was inhibitory; IC50 [8]: 24.7 to 255 µM; EC50 [9]: 67.8 ± 1.1 µM

Question: With CCCCCCCCCCCC#CCCCCC(=O)O [6-ODA, 6-octadecynoic acid] as the molecule, how does the “IC50 against fluconazole resistant Candida albicans strains” value [11] read?
Answer: 0.45 to 0.65 µg/mL

Question: Which IC50 [12] does the source give for C#CCCCCCCCCCCCCCCCC(=O)O [17-ODA, 17-octadecynoic acid] here?
Answer: < 5 µM

Question: With CC[C@@]1(O)C(=O)OCc2c1cc1n(c2=O)Cc2cc3ccccc3nc2-1 [CPT, camptothecin, reference compound] as the molecule, how does the EC50 [9] read?
Answer: 0.67 ± 0.08 µM

Question: With Nc1nc(N)nc(Nc2ccc([As]3SCC(CO)S3)cc2)n1 (stereo not shown) [Melarsoprol, reference compound] as the molecule, how does the IC50 [5] read?
Answer: 0.0075 µM

Question: Which “apoptotic cells (Annexin-V-FITC)” value [13] does the source give for OO [hydrogen peroxide] here?
Answer: positive test
